ChEMBL document CHEMBL1152893, “Synthesis and in vitro trichomonicidal, giardicidal and amebicidal activity of N-acetamide(sulfonamide)-2-methyl-4-nitro-1H-imidazoles” (Eur J Med Chem, 2009)

system: not listed separately; assay: Selectivity index, ratio of CC50 for MDCK cells to IC50 for Entamoeba histolytica HM-1:IMSS trophozoites; format: functional; conditions: not given

Q: With `Cc1nc([N+](=O)[O-])cn1CC(=O)Nc1ccccc1` as the compound, how does the “Ratio CC50/IC50” value read?
A: 43

Q: For `Cc1nc([N+](=O)[O-])cn1CC(=O)Nc1c(Cl)cccc1Cl`, which “Ratio CC50/IC50” value is on record?
A: 16

Q: For `Cc1nc([N+](=O)[O-])cn1S(=O)(=O)c1ccccc1`, which “Ratio CC50/IC50” value is on record?
A: 188

Q: With `Cc1nc([N+](=O)[O-])cn1CC(=O)NCc1ccccc1` as the compound, how does the “Ratio CC50/IC50” value read?
A: 20

Q: With `Cc1nc([N+](=O)[O-])cn1S(=O)(=O)c1ccc(F)cc1` as the compound, how does the “Ratio CC50/IC50” value read?
A: 183

Q: With `Cc1nc([N+](=O)[O-])cn1CC(=O)Nc1ccc(Cl)cc1` as the compound, how does the “Ratio CC50/IC50” value read?
A: 35

Q: With `Cc1nc([N+](=O)[O-])cn1CC(=O)Nc1ccc(F)cc1` as the compound, how does the “Ratio CC50/IC50” value read?
A: 74

Q: With `CC(=O)Nc1ccc(S(=O)(=O)n2cc([N+](=O)[O-])nc2C)cc1` as the compound, how does the “Ratio CC50/IC50” value read?
A: 265

system: Trichomonas vaginalis; assay: Ratio of 2-methyl-4(5)-nitroimidazole IC50 to compound IC50 for Trichomonas vaginalis GT3 trophozoites; format: functional; conditions: not given

Q: With `Cc1nc([N+](=O)[O-])cn1CC(=O)NCc1ccccc1` as the compound, how does the “Ratio IC50” value read?
A: 5

Q: For `Cc1nc([N+](=O)[O-])cn1CC(=O)Nc1ccc(Cl)cc1`, which “Ratio IC50” value is on record?
A: 5

Q: Which “Ratio IC50” value does the source give for `Cc1nc([N+](=O)[O-])cn1CC(=O)Nc1ccc(F)cc1` here?
A: 6

system: Entamoeba histolytica; assay: Ratio of 2-methyl-4(5)-nitroimidazole IC50 to compound IC50 for Entamoeba histolytica HM-1:IMSS trophozoites; format: functional; conditions: not given

Q: With `Cc1nc([N+](=O)[O-])cn1CC(=O)NCc1ccccc1` as the compound, how does the “Ratio IC50” value read?
A: 2

Q: With `CC(=O)Nc1ccc(S(=O)(=O)n2cc([N+](=O)[O-])nc2C)cc1` as the compound, how does the “Ratio IC50” value read?
A: 2

system: Trichomonas vaginalis; assay: Antiparasitic activity against Trichomonas vaginalis GT3 trophozoites after 48 hrs by […]; format: functional, organism-based; conditions: GT3, 48 h
Outline: (§1)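 Axenic trophozoites grown in modified TYI-S-33 with 10% calf serum and bovine bile; exposed 48 h at 37 °C to increasing compound concentrations, DMSO as negative control. Then washed, subcultured 48 h in fresh drug-free medium and counted. IC50 by Probit analysis; triplicate, repeated at least twice.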

Q: For `Cc1nc([N+](=O)[O-])cn1CC(=O)Nc1ccccc1`, which IC50 is on record?
A: 24.6 µM

Q: With `Cc1nc([N+](=O)[O-])cn1CC(=O)Nc1c(Cl)cccc1Cl` as the compound, how does the IC50 read?
A: 37 µM

Q: For `Cc1nc([N+](=O)[O-])cn1S(=O)(=O)c1ccccc1`, which IC50 is on record?
A: 12.5 µM

Q: For `Cc1nc([N+](=O)[O-])cn1CC(=O)NCc1ccccc1`, which IC50 is on record?
A: 7.98 µM

Q: With `Cc1nc([N+](=O)[O-])cn1S(=O)(=O)c1ccc(F)cc1` as the compound, how does the IC50 read?
A: 11.5 µM

Q: Which IC50 does the source give for `Cc1nc([N+](=O)[O-])cn1CC(=O)Nc1ccc(Cl)cc1` here?
A: 9.18 µM

Q: With `Cc1nc([N+](=O)[O-])cn1CC(=O)Nc1ccc(F)cc1` as the compound, how does the IC50 read?
A: 5.61 µM

Q: Which IC50 does the source give for `CC(=O)Nc1ccc(S(=O)(=O)n2cc([N+](=O)[O-])nc2C)cc1` here?
A: 8.73 µM

system: Entamoeba histolytica; assay: Amebicidal activity against Entamoeba histolytica HM-1:IMSS trophozoites after 48 hrs by […]; format: functional, organism-based; conditions: not given; outline: as §1

Q: For `Cc1nc([N+](=O)[O-])cn1CC(=O)Nc1ccccc1`, which IC50 is on record?
A: 26.6 µM

Q: With `Cc1nc([N+](=O)[O-])cn1CC(=O)Nc1c(Cl)cccc1Cl` as the compound, how does the IC50 read?
A: 25.3 µM

Q: Which IC50 does the source give for `Cc1nc([N+](=O)[O-])cn1S(=O)(=O)c1ccccc1` here?
A: 6.74 µM

Q: For `Cc1nc([N+](=O)[O-])cn1CC(=O)NCc1ccccc1`, which IC50 is on record?
A: 3.96 µM

Q: For `Cc1nc([N+](=O)[O-])cn1S(=O)(=O)c1ccc(F)cc1`, which IC50 is on record?
A: 4.44 µM

Q: For `Cc1nc([N+](=O)[O-])cn1CC(=O)Nc1ccc(Cl)cc1`, which IC50 is on record?
A: 18.1 µM

Q: With `Cc1nc([N+](=O)[O-])cn1CC(=O)Nc1ccc(F)cc1` as the compound, how does the IC50 read?
A: 11.2 µM

Q: For `CC(=O)Nc1ccc(S(=O)(=O)n2cc([N+](=O)[O-])nc2C)cc1`, which IC50 is on record?
A: 3.89 µM

system: not listed separately; assay: Selectivity index, ratio of CC50 for MDCK cells to IC50 for Trichomonas vaginalis GT3 trophozoites; format: functional; conditions: not given

Q: Which “Ratio CC50/IC50” value does the source give for `Cc1nc([N+](=O)[O-])cn1CC(=O)Nc1ccccc1` here?
A: 46

Q: For `Cc1nc([N+](=O)[O-])cn1CC(=O)Nc1c(Cl)cccc1Cl`, which “Ratio CC50/IC50” value is on record?
A: 11

Q: With `Cc1nc([N+](=O)[O-])cn1S(=O)(=O)c1ccccc1` as the compound, how does the “Ratio CC50/IC50” value read?
A: 101

Q: For `Cc1nc([N+](=O)[O-])cn1CC(=O)NCc1ccccc1`, which “Ratio CC50/IC50” value is on record?
A: 10

Q: With `Cc1nc([N+](=O)[O-])cn1S(=O)(=O)c1ccc(F)cc1` as the compound, how does the “Ratio CC50/IC50” value read?
A: 71

Q: With `Cc1nc([N+](=O)[O-])cn1CC(=O)Nc1ccc(Cl)cc1` as the compound, how does the “Ratio CC50/IC50” value read?
A: 70

Q: With `Cc1nc([N+](=O)[O-])cn1CC(=O)Nc1ccc(F)cc1` as the compound, how does the “Ratio CC50/IC50” value read?
A: 148

Q: Which “Ratio CC50/IC50” value does the source give for `CC(=O)Nc1ccc(S(=O)(=O)n2cc([N+](=O)[O-])nc2C)cc1` here?
A: 118

system: Trichomonas vaginalis; assay: Ratio of Benznidazole IC50 to compound IC50 for Trichomonas vaginalis GT3 trophozoites; format: functional; conditions: not given

Q: For `Cc1nc([N+](=O)[O-])cn1CC(=O)NCc1ccccc1`, which “Ratio IC50” value is on record?
A: 2

Q: With `Cc1nc([N+](=O)[O-])cn1CC(=O)Nc1ccc(Cl)cc1` as the compound, how does the “Ratio IC50” value read?
A: 2

Q: With `Cc1nc([N+](=O)[O-])cn1CC(=O)Nc1ccc(F)cc1` as the compound, how does the “Ratio IC50” value read?
A: 3

system: not listed separately; assay: Selectivity index, ratio of CC50 for MDCK cells to IC50 for Giardia intestinalis IMSS:0696 trophozoites; format: functional; conditions: not given

Q: For `Cc1nc([N+](=O)[O-])cn1CC(=O)Nc1ccccc1`, which “Ratio CC50/IC50” value is on record?
A: 23

Q: Which “Ratio CC50/IC50” value does the source give for `Cc1nc([N+](=O)[O-])cn1CC(=O)Nc1c(Cl)cccc1Cl` here?
A: 18

Q: Which “Ratio CC50/IC50” value does the source give for `Cc1nc([N+](=O)[O-])cn1S(=O)(=O)c1ccccc1` here?
A: 106

Q: With `Cc1nc([N+](=O)[O-])cn1CC(=O)NCc1ccccc1` as the compound, how does the “Ratio CC50/IC50” value read?
A: 4

Q: With `Cc1nc([N+](=O)[O-])cn1S(=O)(=O)c1ccc(F)cc1` as the compound, how does the “Ratio CC50/IC50” value read?
A: 77

Q: With `Cc1nc([N+](=O)[O-])cn1CC(=O)Nc1ccc(Cl)cc1` as the compound, how does the “Ratio CC50/IC50” value read?
A: 40

Q: With `Cc1nc([N+](=O)[O-])cn1CC(=O)Nc1ccc(F)cc1` as the compound, how does the “Ratio CC50/IC50” value read?
A: 39

Q: Which “Ratio CC50/IC50” value does the source give for `CC(=O)Nc1ccc(S(=O)(=O)n2cc([N+](=O)[O-])nc2C)cc1` here?
A: 51

system: Giardia intestinalis; assay: Antiparasitic activity against Giardia intestinalis IMSS:0696 trophozoites after 48 hrs by […]; format: functional, organism-based; conditions: Giardia duodenalis, IMSS:0696, 48 h; outline: as §1

Q: With `Cc1nc([N+](=O)[O-])cn1CC(=O)Nc1ccccc1` as the compound, how does the IC50 read?
A: 49.1 µM

Q: With `Cc1nc([N+](=O)[O-])cn1CC(=O)Nc1c(Cl)cccc1Cl` as the compound, how does the IC50 read?
A: 22 µM

Q: Which IC50 does the source give for `Cc1nc([N+](=O)[O-])cn1S(=O)(=O)c1ccccc1` here?
A: 12 µM

Q: With `Cc1nc([N+](=O)[O-])cn1CC(=O)NCc1ccccc1` as the compound, how does the IC50 read?
A: 17.7 µM

Q: Which IC50 does the source give for `Cc1nc([N+](=O)[O-])cn1S(=O)(=O)c1ccc(F)cc1` here?
A: 10.6 µM

Q: With `Cc1nc([N+](=O)[O-])cn1CC(=O)Nc1ccc(Cl)cc1` as the compound, how does the IC50 read?
A: 16 µM

Q: For `Cc1nc([N+](=O)[O-])cn1CC(=O)Nc1ccc(F)cc1`, which IC50 is on record?
A: 21 µM

Q: For `CC(=O)Nc1ccc(S(=O)(=O)n2cc([N+](=O)[O-])nc2C)cc1`, which IC50 is on record?
A: 20.2 µM

system: not listed separately; assay: Cytotoxicity against MDCK cells after 72 hrs by MTT assay; format: cell-based, Canis lupus familiaris; conditions: dog
Outline: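 MDCK cells in DMEM with 10% FBS and penicillin/streptomycin, 37 °C, 5% CO2. 1.5×10⁴ cells/well seeded; above 80% confluence, medium replaced and compounds added from 6.25 upward, DMSO final 0.05%. After 72 h, MTT added for 4 h at 37 °C. Formazan dissolved in acidified isopropanol (0.4 N HCl), OD 540 nm; untreated cells as negative control; CC50 calculated.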

Q: Which CC50 at 72 h does the source give for `Cc1nc([N+](=O)[O-])cn1CC(=O)Nc1ccccc1` here?
A: 1140 µM

Q: Which CC50 at 72 h does the source give for `Cc1nc([N+](=O)[O-])cn1CC(=O)Nc1c(Cl)cccc1Cl` here?
A: 396 µM

Q: With `Cc1nc([N+](=O)[O-])cn1S(=O)(=O)c1ccccc1` as the compound, how does the CC50 at 72 h read?
A: 1270 µM

Q: For `Cc1nc([N+](=O)[O-])cn1CC(=O)NCc1ccccc1`, which CC50 at 72 h is on record?
A: 77.5 µM

Q: Which CC50 at 72 h does the source give for `Cc1nc([N+](=O)[O-])cn1S(=O)(=O)c1ccc(F)cc1` here?
A: 813 µM

Q: With `Cc1nc([N+](=O)[O-])cn1CC(=O)Nc1ccc(Cl)cc1` as the compound, how does the CC50 at 72 h read?
A: 642 µM

Q: With `Cc1nc([N+](=O)[O-])cn1CC(=O)Nc1ccc(F)cc1` as the compound, how does the CC50 at 72 h read?
A: 828 µM

Q: Which CC50 at 72 h does the source give for `CC(=O)Nc1ccc(S(=O)(=O)n2cc([N+](=O)[O-])nc2C)cc1` here?
A: 1030 µM
